From ChEMBL document CHEMBL3108696, “Structure-activity relationships of chromone derivatives toward the mechanism of interaction with and inhibition of breast cancer resistance protein ABCG2” (J Med Chem, 2013)

Tests used:
[1] = target: T1, Broad substrate specificity ATP-binding cassette transporter ABCG2 (Homo sapiens, UniProt Q9UNQ0); experiment: Inhibition of human ABCG2 expressed in Sf9 insect cell membranes assessed as inhibition of quercetin-stimulated ATPase activity after 30 mins by colorimetric analysis in presence of sodium orthovanadate; conditions: for inhibition (INH): human, sf9, 0.5 h
T1 sequence (Q9UNQ0 whole entry): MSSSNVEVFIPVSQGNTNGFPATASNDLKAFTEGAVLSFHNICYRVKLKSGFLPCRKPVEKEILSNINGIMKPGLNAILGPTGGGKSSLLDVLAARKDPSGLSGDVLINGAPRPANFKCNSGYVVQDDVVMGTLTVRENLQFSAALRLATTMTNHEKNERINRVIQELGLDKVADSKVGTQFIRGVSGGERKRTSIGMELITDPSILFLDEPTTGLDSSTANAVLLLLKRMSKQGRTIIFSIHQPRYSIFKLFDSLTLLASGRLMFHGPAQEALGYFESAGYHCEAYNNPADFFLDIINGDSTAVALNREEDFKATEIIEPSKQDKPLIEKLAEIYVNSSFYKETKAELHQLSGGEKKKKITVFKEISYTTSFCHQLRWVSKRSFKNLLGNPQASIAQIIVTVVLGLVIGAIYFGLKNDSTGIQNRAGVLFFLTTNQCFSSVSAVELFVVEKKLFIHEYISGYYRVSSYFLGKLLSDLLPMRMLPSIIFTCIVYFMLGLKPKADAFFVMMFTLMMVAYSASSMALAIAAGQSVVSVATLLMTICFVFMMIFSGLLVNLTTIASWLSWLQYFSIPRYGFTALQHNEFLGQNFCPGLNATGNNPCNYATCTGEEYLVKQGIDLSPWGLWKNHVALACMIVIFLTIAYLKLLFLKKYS
In short: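 Quercetin (2 μM)-stimulated vanadate-sensitive ATPase assay on cholesterol-loaded ABCG2 Sf9 membranes (10 μg/sample) in Tris/NaCl buffer, pH 8.0. Compound at 0.01, 0.03, 0.5 and 2 μM. ATP-Mg 3.9 mM, 30 min at 37 °C. Released phosphate read colorimetrically at 880 nm. IC50 estimated as 50% inhibition of initial activity; three independent experiments.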

ABCG2 [2] = target: T2, ABCG2 (Homo sapiens, UniProt Q9UNQ0); experiment: Inhibition of ABCG2 (unknown origin)-mediated pheophorbide A efflux expressed in HEK293 cells at 1 to 5 uM after 30 mins by flow cytometric analysis relative to control; format: cell-based; conditions: HEK293 cells expressing ABCG2, probe pheophorbide A, read-out: Imax
T2 sequence (Q9UNQ0 whole entry): T1 sequence (Q9UNQ0 whole entry)
In short: (§1)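 Cells seeded at 1.5 × 10^5 cells/well and grown 48 h were exposed to BODIPY-prazosin (0.2 μM) or pheophorbide A (2 μM) for 30 min at 37 °C with or without compound. After washing and trypsinization, intracellular fluorescence was read by flow cytometry (FL4, ≥10 000 events). Percent inhibition = (C−M)/(Cev−M)×100, where Cev is from ABCG2-negative control cells.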

[3] = target: T1, Broad substrate specificity ATP-binding cassette transporter ABCG2; experiment: Inhibition of human ABCG2 ATPase activity expressed in Sf9 insect cell membranes at 2 uM after 30 mins by colorimetric analysis relative to basal control in presence of sodium orthovanadate; conditions: sf9, 0.5 h
In short: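 Basal vanadate-sensitive ATPase assay on cholesterol-loaded membranes from human ABCG2-expressing Sf9 cells (0.5 mg/mL; 10 μg/sample). Buffer: 50 mM Tris-HCl, 50 mM NaCl, pH 8.0, with azide, ouabain, DTT and EGTA, ± 0.33 mM orthovanadate. Compound at 2 μM, or substrates nilotinib 0.1 μM, quercetin 2 μM, prazosin 20 μM. ATP-Mg 3.9 mM, 30 min at 37 °C. Phosphate read by molybdate/ascorbate at 880 nm.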

[4] = target: ATP-dependent translocase ABCB1 (Homo sapiens, UniProt P08183); experiment: Inhibition of ABCB1 (unknown origin)-mediated rhodamine 123 efflux expressed in mouse NIH/3T3 cells at 5 uM after 30 mins by flow cytometric analysis; format: cell-based; conditions: nih/3t3, 0.5 h
Chain of ATP-dependent translocase ABCB1 (P08183 whole entry): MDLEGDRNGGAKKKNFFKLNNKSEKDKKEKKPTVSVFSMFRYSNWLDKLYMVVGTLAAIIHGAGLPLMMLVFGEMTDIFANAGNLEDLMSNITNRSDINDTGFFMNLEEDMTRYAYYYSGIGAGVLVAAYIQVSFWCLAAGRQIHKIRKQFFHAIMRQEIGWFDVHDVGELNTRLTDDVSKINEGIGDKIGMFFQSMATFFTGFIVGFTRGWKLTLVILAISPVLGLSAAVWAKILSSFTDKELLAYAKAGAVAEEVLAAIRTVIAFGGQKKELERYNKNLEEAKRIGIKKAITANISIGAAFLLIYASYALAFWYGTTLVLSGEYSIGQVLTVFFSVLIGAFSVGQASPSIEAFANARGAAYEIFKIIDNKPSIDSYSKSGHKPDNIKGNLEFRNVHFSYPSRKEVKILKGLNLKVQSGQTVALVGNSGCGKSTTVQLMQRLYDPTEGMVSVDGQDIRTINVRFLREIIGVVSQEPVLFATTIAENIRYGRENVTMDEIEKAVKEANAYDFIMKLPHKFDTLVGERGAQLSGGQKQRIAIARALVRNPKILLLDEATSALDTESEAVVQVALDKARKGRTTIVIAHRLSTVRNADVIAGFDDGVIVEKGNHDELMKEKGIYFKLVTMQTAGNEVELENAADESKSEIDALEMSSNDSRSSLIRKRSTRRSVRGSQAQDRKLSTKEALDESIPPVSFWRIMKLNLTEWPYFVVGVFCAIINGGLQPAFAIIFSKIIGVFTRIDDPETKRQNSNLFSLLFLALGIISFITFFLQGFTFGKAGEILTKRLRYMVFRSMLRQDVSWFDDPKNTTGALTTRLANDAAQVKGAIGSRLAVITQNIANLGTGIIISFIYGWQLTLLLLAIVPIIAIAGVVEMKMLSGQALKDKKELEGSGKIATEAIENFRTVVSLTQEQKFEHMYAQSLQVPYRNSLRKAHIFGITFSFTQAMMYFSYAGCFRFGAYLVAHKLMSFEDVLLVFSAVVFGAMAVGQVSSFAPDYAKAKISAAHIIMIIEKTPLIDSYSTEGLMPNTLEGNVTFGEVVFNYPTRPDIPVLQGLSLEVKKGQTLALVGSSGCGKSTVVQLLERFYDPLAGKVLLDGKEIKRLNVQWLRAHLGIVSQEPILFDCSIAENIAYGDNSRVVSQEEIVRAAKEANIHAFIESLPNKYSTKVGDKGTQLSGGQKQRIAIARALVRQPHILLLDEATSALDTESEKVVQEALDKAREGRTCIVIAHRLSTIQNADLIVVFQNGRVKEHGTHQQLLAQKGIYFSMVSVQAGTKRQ

[5] = target: T1, Broad substrate specificity ATP-binding cassette transporter ABCG2; experiment: Binding affinity to ABCG2 (unknown origin) expressed in HEK293 cells assessed as modulation of 5D3 binding at 5 uM after 45 mins by flow cytometric analysis relative to Ko143; format: cell-based; conditions: hek293, 0.75 h
In short: (§2)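 5D3 shift assay on ABCG2-transfected HEK293 cells (0.5 × 10^6 cells/tube) in PBS with 0.5% BSA. Compound at 2 or 5 μM plus 5D3 anti-ABCG2 antibody or isotype control (1 μg/mL), 45 min at 37 °C. Anti-mouse Alexa Fluor 488 secondary (3 μg/mL), 30 min at 37 °C. Binding read by flow cytometry, expressed relative to 2 μM Ko143 (100%). Mean ± SD of ≥3 independent experiments.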

[6] = target: T1, Broad substrate specificity ATP-binding cassette transporter ABCG2; experiment: Inhibition of ABCG2-mediated mitoxantrone efflux in mitoxantrone-selected human H460 cells after 30 mins by flow cytometric analysis; format: cell-based
[7] = target: T1, Broad substrate specificity ATP-binding cassette transporter ABCG2; experiment: Binding affinity to ABCG2 (unknown origin) expressed in HEK293 cells assessed as modulation of 5D3 binding at 2 uM after 45 mins by flow cytometric analysis relative to Ko143; format: cell-based; conditions: hek293, 0.75 h; in short: as §2
[8] = target: Multidrug resistance-associated protein 1 (Homo sapiens, UniProt P33527); experiment: Inhibition of ABCC1 (unknown origin)-mediated calcein-AM efflux expressed in HEK293 cells at 5 uM after 30 mins by flow cytometric analysis; format: cell-based; conditions: hek293, 0.5 h
Chain of Multidrug resistance-associated protein 1 (P33527 whole entry): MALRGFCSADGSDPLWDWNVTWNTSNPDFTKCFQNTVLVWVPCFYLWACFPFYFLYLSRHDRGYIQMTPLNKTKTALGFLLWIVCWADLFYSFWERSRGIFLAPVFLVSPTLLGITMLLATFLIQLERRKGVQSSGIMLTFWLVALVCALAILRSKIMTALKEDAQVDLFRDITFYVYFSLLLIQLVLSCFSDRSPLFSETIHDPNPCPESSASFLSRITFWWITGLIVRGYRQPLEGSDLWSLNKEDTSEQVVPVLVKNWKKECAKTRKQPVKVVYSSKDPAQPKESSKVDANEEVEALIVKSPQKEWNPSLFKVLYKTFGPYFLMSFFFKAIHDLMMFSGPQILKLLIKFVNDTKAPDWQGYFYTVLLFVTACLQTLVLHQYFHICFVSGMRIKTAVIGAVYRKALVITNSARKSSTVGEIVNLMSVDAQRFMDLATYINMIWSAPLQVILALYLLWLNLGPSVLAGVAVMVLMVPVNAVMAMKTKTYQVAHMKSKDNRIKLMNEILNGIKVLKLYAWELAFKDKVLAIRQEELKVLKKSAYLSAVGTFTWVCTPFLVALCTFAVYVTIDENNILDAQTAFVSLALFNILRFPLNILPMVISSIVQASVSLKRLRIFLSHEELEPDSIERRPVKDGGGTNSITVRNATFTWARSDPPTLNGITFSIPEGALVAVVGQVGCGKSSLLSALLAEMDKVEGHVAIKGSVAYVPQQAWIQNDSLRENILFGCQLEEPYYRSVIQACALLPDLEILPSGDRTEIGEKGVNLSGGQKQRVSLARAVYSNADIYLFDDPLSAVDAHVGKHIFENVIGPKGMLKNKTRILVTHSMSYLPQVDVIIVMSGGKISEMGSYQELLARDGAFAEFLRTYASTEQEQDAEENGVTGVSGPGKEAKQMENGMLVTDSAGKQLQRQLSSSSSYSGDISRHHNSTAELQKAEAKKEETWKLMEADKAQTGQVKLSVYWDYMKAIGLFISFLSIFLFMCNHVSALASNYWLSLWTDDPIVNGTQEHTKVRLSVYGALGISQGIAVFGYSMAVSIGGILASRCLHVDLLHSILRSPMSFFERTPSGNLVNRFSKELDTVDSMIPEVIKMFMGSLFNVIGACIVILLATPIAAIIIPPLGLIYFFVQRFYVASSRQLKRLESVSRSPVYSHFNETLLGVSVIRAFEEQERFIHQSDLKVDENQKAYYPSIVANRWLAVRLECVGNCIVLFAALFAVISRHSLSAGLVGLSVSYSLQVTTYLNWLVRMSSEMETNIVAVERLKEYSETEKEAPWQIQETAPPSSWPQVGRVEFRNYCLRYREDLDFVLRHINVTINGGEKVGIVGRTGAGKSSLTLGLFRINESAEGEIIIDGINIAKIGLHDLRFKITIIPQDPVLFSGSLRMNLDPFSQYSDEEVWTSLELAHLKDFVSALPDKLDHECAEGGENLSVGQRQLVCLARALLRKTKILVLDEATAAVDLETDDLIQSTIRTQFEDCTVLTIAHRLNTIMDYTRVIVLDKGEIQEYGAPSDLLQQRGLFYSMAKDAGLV

[9] = target: T1, Broad substrate specificity ATP-binding cassette transporter ABCG2; experiment: Inhibition of ABCG2 (unknown origin)-mediated mitoxantrone efflux expressed in HEK293 cells after 30 mins by flow cytometric analysis; format: cell-based
[10] = target: T1, Broad substrate specificity ATP-binding cassette transporter ABCG2; experiment: Inhibition of ABCG2 (unknown origin)-mediated BODIPY-prazosin efflux expressed in HEK293 cells at 1 to 5 uM after 30 mins by flow cytometric analysis; format: cell-based; conditions: hek293, 0.5 h; in short: as §1
ABCG2 [11] = target: T2, ABCG2; experiment: Inhibition of ABCG2-mediated mitoxantrone efflux in mitoxantrone-selected human H460 cells at 5 to 10 uM after 30 mins by flow cytometric analysis relative to control; format: cell-based; conditions: probe mitoxantrone, read-out: Imax
ABCG2 [12] = target: T2, ABCG2; experiment: Inhibition of ABCG2 (unknown origin)-mediated mitoxantrone efflux expressed in HEK293 cells at 5 to 10 uM after 30 mins by flow cytometric analysis relative to control; format: cell-based; conditions: HEK293 cells expressing ABCG2, probe mitoxantrone, read-out: Imax
[13] = target: T1, Broad substrate specificity ATP-binding cassette transporter ABCG2; experiment: Stimulation of human ABCG2 ATPase activity expressed in Sf9 insect cell membranes at 2 uM after 30 mins by colorimetric analysis relative to basal control in presence of sodium orthovanadate; conditions: sf9, 0.5 h

SMILES | IC50 [1] [nM] | inhibition (INH) [1] | Emax at 0.5 h (ABCG2 [2]) [%] | inhibition (INH) [3] | inhibition (INH) [4] | Activity [5] [%] | Activity [7] [%] | inhibition (INH) [8] | inhibition (INH) [10] | EC50 [6] [nM] | EC50 [9] [nM] | Emax at 0.5 h (ABCG2 [11]) [%] | Emax at 0.5 h (ABCG2 [12]) [%] | fold change (FC) [13]
COc1ccc2[nH]cc(CCN(C)C(=O)c3cc(=O)c4c(OCc5ccc(Br)cc5)cccc4o3)c2c1 | > 2000 | Dose-dependent effect | 80 | Active | Not Active | 97.4 | 82.8 | Not Active | Active | 530 | 960 | 96 | 101 | 
COc1ccc2[nH]cc(CCNC(=O)c3cc(=O)c4cc(OCc5ccc(Br)cc5)ccc4o3)c2c1 | 530 | Dose-dependent effect | 80 | Not Active | Not Active | 99.9 | 93.3 | Not Active | Active | 100 | 290 | 109 | 108 | 
CN(CCc1c[nH]c2ccccc12)C(=O)c1cc(=O)c2cc(OCc3ccc(Br)cc3)ccc2o1 | > 2000 | Dose-dependent effect |  | Not Active |  | 79.4 | 47.6 |  |  | 1670 | 2580 | 50 | 54 | 
CN(CCc1cn(C)c2ccccc12)C(=O)c1cc(=O)c2cc(OCc3ccc(Br)cc3)ccc2o1 | > 2000 | Dose-dependent effect |  | Not Active |  | 72.1 | 40.9 |  |  | 2150 | 2060 | 61 | 50 | 
COc1ccc2[nH]cc(CCNC(=O)c3cc(=O)c4ccc(OCc5ccc(Br)cc5)cc4o3)c2c1 | 10 | Dose-dependent effect |  |  |  | 90.1 | 64.6 |  |  | 1540 | 1270 | 93 | 80 | 2.1
COc1ccc2[nH]cc(CCN(C)Cc3cc(=O)c4c(OCc5ccc(Br)cc5)cccc4o3)c2c1 | 820 | Dose-dependent effect |  | Active |  | 102.5 | 82.3 |  |  | 600 | 1130 | 106 | 75 | 
O=c1c(O)c(-c2ccc(O)c(O)c2)oc2cc(O)cc(O)c12 [QUERCETIN] |  |  |  |  |  |  |  |  |  |  |  |  |  | 4.1

Now from value to compound, other results behind:

IC50 [1] [nM] | inhibition (INH) [1] | Emax at 0.5 h (ABCG2 [2]) [%] | inhibition (INH) [3] | inhibition (INH) [4] | Activity [5] [%] | Activity [7] [%] | inhibition (INH) [8] | inhibition (INH) [10] | SMILES | EC50 [6] [nM] | EC50 [9] [nM] | Emax at 0.5 h (ABCG2 [11]) [%] | Emax at 0.5 h (ABCG2 [12]) [%] | fold change (FC) [13]
380 | Dose-dependent effect | 80 | Active | Not Active | 103.5 | 100.5 | Not Active | Active | COc1ccc2[nH]cc(CCNC(=O)c3cc(=O)c4c(OCc5ccc(Br)cc5)cccc4o3)c2c1 | 50 | 130 | 107 | 98 | 
> 2000 | Dose-dependent effect | 80 | Active | Not Active | 98.9 | 76.4 | Not Active | Active | CN(CCc1cn(C)c2ccccc12)C(=O)c1cc(=O)c2c(OCc3ccc(Br)cc3)cccc2o1 | 500 | 1000 | 84 | 88 | 
> 2000 | Dose-dependent effect | 80 | Active | Not Active | 95.9 | 74.6 | Not Active | Active | CN(CCc1c[nH]c2ccccc12)C(=O)c1cc(=O)c2c(OCc3ccc(Br)cc3)cccc2o1 | 570 | 1110 | 89 | 105 | 
430 | Dose-dependent effect |  | Not Active |  | 95.4 | 74.3 |  |  | O=C(NCc1cn(Cc2ccccc2)nn1)c1cc(=O)c2c(OCc3ccc(Br)cc3)cccc2o1 | 500 | 1520 | 76 | 78 | 
930 | Dose-dependent effect |  | Not Active |  | 91.8 | 78.7 |  |  | O=C(NCc1cn(Cc2ccc(Br)cc2)nn1)c1cc(=O)c2c(OCc3ccc(Br)cc3)cccc2o1 | 710 | 570 | 76 | 95 | 
250 | Dose-dependent effect |  | Active |  | 105.2 | 93.1 |  |  | O=C(NCc1cn(CCc2c[nH]c3ccccc23)nn1)c1cc(=O)c2c(OCc3ccc(Br)cc3)cccc2o1 | 460 | 490 | 86 | 87 | 
> 2000 | Dose-dependent effect |  | Active |  | 95.4 | 57.4 |  |  | CN(CCc1c[nH]c2ccccc12)Cc1cc(=O)c2c(OCc3ccc(Br)cc3)cccc2o1.Cl | 1110 | 1770 | 104 | 46 | 
